OX1R antag-1: blocks the human orexin 1 receptor. AID 485270. OX1R-expressing cells, FRET antagonist read-out. 1.8% of 330,000 active. O43613. inhibition, % at 6.6 µM; in the data active means inhibition mostly above about 38%, no sharp cut-off; inactive means mostly below about 40%;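 further: 0% = agonist challenge alone and 100% = reference antagonist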
Target sequence (O43613 whole entry, looked up): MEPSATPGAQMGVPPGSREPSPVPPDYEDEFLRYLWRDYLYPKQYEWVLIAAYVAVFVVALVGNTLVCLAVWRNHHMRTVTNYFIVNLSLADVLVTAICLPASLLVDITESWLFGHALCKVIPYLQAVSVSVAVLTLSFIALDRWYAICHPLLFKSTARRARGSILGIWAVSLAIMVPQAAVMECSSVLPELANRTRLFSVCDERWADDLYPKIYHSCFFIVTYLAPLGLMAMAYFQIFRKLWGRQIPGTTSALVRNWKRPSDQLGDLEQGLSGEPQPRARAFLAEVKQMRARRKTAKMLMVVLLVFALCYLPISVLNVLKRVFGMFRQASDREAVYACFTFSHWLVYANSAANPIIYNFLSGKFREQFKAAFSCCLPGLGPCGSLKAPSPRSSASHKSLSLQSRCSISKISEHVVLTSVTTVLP
GPR7 antag: blocks human GPR7 receptor signaling; GPR7-expressing cells, fluorescence antagonist assay; 1.1% of 290,000 active; inhibition, % at 4.4 µM; in the data active means inhibition above about 16%, passing the limit was not always enough;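 further: cells stimulated with the agonist NPW; 0% = agonist with vehicle and 100% = vehicle without agonist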
OX1R antag-2: human HCRTR1 antagonism. CHO/OX1R cells, Fluo-8 calcium fluorescence, orexin A. inhibition, % at 5 µM. 0.43% of 330,000 active. AID 434989;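 active means inhibition above its plate's threshold, mean inhibition of all tested compounds on the plate plus 3 SD, cut at about 37% in these data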;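 further: 0% = orexin A challenge wells and 100% = SB-334867-A antagonist wells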
CHO parental Ca: counter-screen: ATP calcium response change in parental CHO cells; parental CHO-K1, ATP-induced calcium, Fluo-8 fluorescence; inhibition, % at 5.6 µM; 0.63% of 330,000 active; AID 463079;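 active means inhibition above that plate's mean sample inhibition plus 3 SD, cut at about 26% in these data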;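 further: 0% = ATP-challenged DMSO wells and 100% = DMSO wells without ATP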
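Measured by: calcium-sensitive Fluo-8 fluorescence / Test system: CHO parental line / Controls: ATP-challenged DMSO wells low, unchallenged DMSO wells high / Measure: % inhibition / Compound: single nominal dose of 5.6 µM per compound / Replicates: single well per compound, no replicates / Reagent: ATP as calcium-mobilizing challenge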
GalR3 antagonist: blocks the human galanin receptor 3; AID 651719; 0.44% of 360,000 active; O60755; inhibition, % at 3 µM; HEK293 GalR3-CNG cAMP membrane potential fluorescence; galR3 body fused to GalR1 C-terminus;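 active means inhibition above the screen-wide average plus 3 SD, cut at about 13% in these data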;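 further: forskolin and galanin both at EC90 stimulate the cells; cAMP rise reported by CNG channel membrane potential dye signal; 0% = forskolin plus galanin with DMSO and 100% = forskolin alone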
GPR7 antag cf: human GPR7 antagonism, confirmation assay. inhibition, % at 4.4 µM. shares compounds with GPR7 antag. GPR7-expressing cells, calcium fluorescence antagonist mode. 52% of 2,400 active; in the data active means inhibition above about 24%;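 further: stimulated with the GPR7 agonist NPW; 0% = agonist plus vehicle and 100% = vehicle alone without agonist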
MCHR1 antag: counter-screen for GPR7 antagonists: antagonists of human MCHR1; MCHR1-expressing cells, fluorescence antagonist assay; inhibition, % at 4.4 µM; 62% of 2,400 active; shares compounds with GPR7 antag; in the data active means inhibition above about 22%;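 further: 0% = vehicle with agonist and 100% = vehicle without agonist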
Active calls of the source: *; . = no result shown. Shown are actives, neighbours in structure and some others; about 3.1% of the full set was active somewhere.

SMILES	OX1R antag-1	GPR7 antag	OX1R antag-2	CHO parental Ca	GalR3 antagonist	GPR7 antag cf	MCHR1 antag
COc1ccc(N2C(=O)c3[nH]nc(-c4ccccc4)c3C2c2ccc(F)cc2)cc1 (configuration not stated)	.	.	.	.	-10	.	.
COc1cc(/C=N/Nc2snc(SC)c2C#N)cc(OC)c1OC	37	-13	-14	-8	-1	.	.
O=C(NCCCN1CCOCC1)c1ccccc1N1C(=O)[C@@H]2Cc3c([nH]c4ccccc34)C(c3cccc(Cl)c3)N2C1=O (some centres not stated)	2	27*	-17	-8	-7	25*	35*
CCCNS(=O)(=O)c1cccc(C(=O)OCc2cc(=O)oc3cc(OC)ccc23)c1	47	34*	55*	26	-9	33*	57*
COc1ccc(-n2c(-c3ccc(Br)cc3)c[n+]3c2CCc2ccccc2-3)cc1	4	19	-23	10	-6	.	.
CCOC(=O)/C=C1/N(C)c2ccccc2C1(C)C	10	-20	-13	-1	-7	.	.
COc1ccc(C2=NS(=O)(=O)N(C)C(C(=O)NC(C)c3ccccc3)=C2)cc1OC (configuration not stated)	20	0	-12	-22	6	.	.
C=CCN1C(=O)c2[nH]nc(-c3ccccc3)c2C1c1ccc(C)cc1 (configuration not stated)	.	.	.	.	-9	.	.
C[C@@H](CC#N)CN1CC[C@H](C(C)(C)C)CCC1=O	22	-10	-2	0	-4	.	.
Cc1ccc(NC2CCCN(C(=O)c3cc(C(C)C)nn3C)C2)cc1C (configuration not stated)	.	.	.	.	-6	.	.
COc1ccc(C=O)cc1COc1ccc(C)cc1[N+](=O)[O-]	43	31*	-16	-9	-6	28*	61*
CCc1nc2c(OCC3COc4ccccc4O3)cccn2c1N(C)C(=O)c1cccc(OC)c1 (configuration not stated)	.	.	.	.	-8	.	.
CCOC(=O)Cc1csc(NC(=O)C(C)c2ccc([N+](=O)[O-])cc2)n1 (configuration not stated)	20	74*	-2	9	-6	49*	54*
CC(=O)c1cc(-c2ccccc2)n(CCC(=O)NC2CCC(C)CC2)c1C (configuration not stated)	17	23*	-8	-24	-2	5	-5
Cc1ccc(S(=O)(=O)N(C)C)cc1NC(=O)COC(=O)CSc1ccccc1	12	.	-16	-11	-4	.	.
CC(NCc1ccc(OCc2ccc(Cl)cc2)cc1)C(O)c1ccccc1 (configuration not stated)	6	27*	-3	34	-12	58*	81*
CCOC(=O)[C@@H]1CSCCS(=O)(=O)N1C(=O)[C@H](C)NC(=O)OC(C)(C)C	.	.	.	.	-7	.	.
COCc1[nH]nc2c1C(c1ccc(F)cc1)N(c1ccc(OC)cc1)C2=O (configuration not stated)	.	.	.	.	2	.	.
COc1ccc(Cc2c(-c3ccc(OC)c(OC)c3)nc3ccc(C)cn23)c(C)c1	.	.	.	.	-4	.	.
CC#CCN(Cc1ccco1)C(=O)C1CCC(=O)N(CCc2cccc(F)c2)C1 (configuration not stated)	.	.	.	.	-3	.	.
COc1cc(/C=N/NC(=O)c2cc(-c3ccccc3)nc3ccccc23)ccc1O	17	-11	3	-46	-12	.	.
CCC(=O)N(CCC1(C(C)C)CCOC(C)(C)C1)C(C)c1cccs1 (configuration not stated)	35	25*	-13	-17	-2	7	4
COc1ccc(S(=O)(=O)N2CCCN(CC(=O)Nc3ccccc3F)CC2)cc1	22	30*	-11	-16	-8	4	42*
OC(COc1ccc(F)cc1Cl)CN1CCC(Cc2ccccc2)CC1 (configuration not stated)	0	42*	-4	9	-13	21	43*
Cc1ccc(C)c(OCC(=O)Nc2ccc3c(c2)OCO3)c1	1	-2	-26	-22	.	.	.
O=C(Cc1cccs1)N(Cc1cccs1)C1(C(=O)NC2CCCC2)CCCCC1	16	47*	-6	-7	-8	37*	51*
O=C(Nc1ccccc1)Nc1ccc2snnc2c1	86*	25*	29	31	0	27*	60*
